The values that follow come from ChEMBL document CHEMBL1152645, “Structure-based drug design identifies novel LPA3 antagonists” (Bioorg Med Chem, 2009).

Experiment [1] concerns the target T1, Lysophosphatidic acid receptor 3 (Homo sapiens) (UniProt Q9UBY5).
T1 sequence (whole entry): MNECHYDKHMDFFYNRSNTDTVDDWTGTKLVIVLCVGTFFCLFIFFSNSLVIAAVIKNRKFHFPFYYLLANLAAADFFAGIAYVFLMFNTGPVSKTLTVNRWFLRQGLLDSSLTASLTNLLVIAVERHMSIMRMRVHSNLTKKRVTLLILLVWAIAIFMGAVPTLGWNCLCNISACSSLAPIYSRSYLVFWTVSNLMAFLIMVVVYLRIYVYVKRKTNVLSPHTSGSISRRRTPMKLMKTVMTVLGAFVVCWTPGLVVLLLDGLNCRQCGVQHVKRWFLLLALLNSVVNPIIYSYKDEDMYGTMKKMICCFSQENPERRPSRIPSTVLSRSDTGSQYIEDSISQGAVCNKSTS
Description: Agonist activity at LPA3 receptor expressed in rat RH7777 cells assessed as effect on intracellular calcium response at 10 uM. The class given is functional, cell-based. The procedure, abridged: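 Agonist test: compound (methanol stock diluted in buffer) was applied alone to fura-2-loaded, stably receptor-expressing cells after overnight culture and 4-6 h in serum-free medium. Intracellular Ca2+ was followed as the 520 nm emission ratio at 340/380 nm excitation. Run in quadruplicate.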
For orientation: Calcium flux is commonly read through the fluorescence of an indicator in the cells.

The target of experiment [2] is Lysophosphatidic acid receptor 3 (Homo sapiens) (UniProt Q9UBY5). The experiment in a line: Antagonist activity at LPA3 receptor expressed in rat RH7777 cells assessed as inhibition of LPA-induced calcium response at 10 uM.
Experiment [3] addresses T2, Lysophosphatidic acid receptor 1 (Homo sapiens, UniProt Q92633). The experiment in a line: Binding affinity to LPA1.
Experiment [4] deals with T3, Lysophosphatidic acid receptor 3 (Homo sapiens, UniProt Q9UBY5).
T3 sequence (Q9UBY5 whole entry): T1 sequence (whole entry)
Description: (§1) Antagonist activity at LPA3 receptor expressed in rat RH7777 cells assessed as inhibition of LPA-induced intracellular calcium response. The format is functional, cell-based. The procedure, abridged:
(§2)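 Cells stably expressing the receptor were plated, cultured overnight, serum-starved for 4-6 h and loaded with fura-2. LPA-induced Ca2+ mobilization was measured as the 520 nm emission ratio at 340/380 nm excitation. Compounds were dissolved in methanol and diluted in buffer. IC50 came from concentration-response curves, with samples in quadruplicate.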

Experiment [5] addresses T3, Lysophosphatidic acid receptor 3. Description: Binding affinity to LPA3.
In experiment [6] the target is T2, Lysophosphatidic acid receptor 1. The experiment in a line: Antagonist activity at LPA1 receptor expressed in rat RH7777 cells assessed as inhibition of LPA-induced intracellular calcium response. The format is functional, cell-based. In outline: as §2
Experiment [7] deals with T4, Lysophosphatidic acid receptor 5 (Homo sapiens, UniProt Q9H1C0). Description: Binding affinity to LPA5.
T4 sequence (Q9H1C0 whole entry): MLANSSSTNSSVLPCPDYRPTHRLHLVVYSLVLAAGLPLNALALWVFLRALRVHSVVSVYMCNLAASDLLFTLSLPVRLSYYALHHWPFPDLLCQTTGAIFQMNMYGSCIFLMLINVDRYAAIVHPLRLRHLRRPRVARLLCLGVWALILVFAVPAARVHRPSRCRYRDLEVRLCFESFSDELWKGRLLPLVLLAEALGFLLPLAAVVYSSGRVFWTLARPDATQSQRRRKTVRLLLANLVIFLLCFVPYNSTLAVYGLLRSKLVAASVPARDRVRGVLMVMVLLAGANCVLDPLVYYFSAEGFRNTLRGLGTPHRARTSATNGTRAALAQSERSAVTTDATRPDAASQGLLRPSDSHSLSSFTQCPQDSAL
The target in experiment [8] is T4, Lysophosphatidic acid receptor 5. Description: Antagonist activity at LPA5 receptor expressed in rat RH7777 cells assessed as inhibition of LPA-induced intracellular calcium response. The format is functional, cell-based. In outline:
as §2

Experiment [9] has as its target T1, Lysophosphatidic acid receptor 3 (Homo sapiens). The experiment is described as §1. The format is functional, cell-based. The procedure, abridged:
as §2

As a reminder, the inhibition is the relative decrease from the control value, in per cent. In general, Ki refers to the dissociation constant of the complex between target and ligand, obtained from inhibition or displacement. Read a high Ki as a looser hold on the target. For orientation: IC50 means the point on the concentration scale where inhibition reaches its midpoint.

Active and inactive are the calls of the source. The calls are words filed in the database; no cut-off is given here.

T2 sequence (Q92633 whole entry): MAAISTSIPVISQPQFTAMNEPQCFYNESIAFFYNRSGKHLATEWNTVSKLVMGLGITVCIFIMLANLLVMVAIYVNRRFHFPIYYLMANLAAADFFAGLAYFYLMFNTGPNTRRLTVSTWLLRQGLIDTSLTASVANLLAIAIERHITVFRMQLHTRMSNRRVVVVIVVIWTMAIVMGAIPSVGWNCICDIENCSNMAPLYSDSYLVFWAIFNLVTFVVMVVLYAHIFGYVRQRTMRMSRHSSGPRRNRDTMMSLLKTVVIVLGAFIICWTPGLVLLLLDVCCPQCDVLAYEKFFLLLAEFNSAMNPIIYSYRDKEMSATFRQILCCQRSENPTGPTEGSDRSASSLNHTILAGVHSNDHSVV

Take `O=C(O)COc1ccc(N2C(=O)c3ccc(Oc4cccc([N+](=O)[O-])c4)cc3C2=O)cc1`: the outcome in experiment [1] was Active.
Regarding `O=C(O)CCCN1C(=O)c2ccc(C(=O)c3cccc([N+](=O)[O-])c3)cc2C1=O`, the inhibition in experiment [2] stood at 10%.
`O=C1c2ccc(Oc3cccc([N+](=O)[O-])c3)cc2C(=O)N1Cc1cccnc1`: in [2], the inhibition was found to be 38%.
On to `Cc1ccc(Oc2ccc3c(c2)C(=O)N(CC(=O)O)C3=O)cc1`, for which the Ki is 311 nM in experiment [3] and 1080 nM in experiment [5]. The IC50 stood at 2990 nM in experiment [4] and 609 nM in experiment [6].
Take `O=C(O)CCCN1C(=O)c2ccc(Oc3cccc([N+](=O)[O-])c3)cc2C1=O`: the inhibition in experiment [2] is 18%.
Take `O=C(O)c1ccc2c(c1)C(=O)N(c1cccc(Oc3ccc([N+](=O)[O-])cc3)c1)C2=O`: the results for the inhibitory constant (Ki) in experiment [7], in experiment [3] and in experiment [5] were 292 nM, 48 nM and 230 nM, respectively. In addition, the figures for the IC50 in experiment [4], in experiment [8] and in [6] were 752 nM, 463 nM and 94 nM, respectively. Also, the inhibition in experiment [2] amounted to 82%.
Turning to `CC(=O)c1ccc(NC(=O)c2cccc(N3C(=O)c4ccc([N+](=O)[O-])cc4C3=O)c2)cc1`, the inhibition in experiment [2] was 18%.
Regarding `O=C(O)CN1C(=O)c2ccc(C(=O)c3cccc([N+](=O)[O-])c3)cc2C1=O`, the outcome in experiment [1] was Active.
Turning to `Cc1c(C(=O)O)cccc1N1C(=O)c2ccc(Oc3cccc([N+](=O)[O-])c3)cc2C1=O`, the inhibition in experiment [2] amounted to 42%.
Consider `O=C(O)CN1C(=O)c2ccc(Oc3cccc([N+](=O)[O-])c3)cc2C1=O`, for which, in experiment [9], the Imax turned out to be 50%.
Turning to `O=C(O)c1cc(C(=O)O)cc(N2C(=O)c3ccc(Oc4cccc([N+](=O)[O-])c4)cc3C2=O)c1`, in experiment [2], the inhibition was found to be 43%.
Consider `CC(=O)COc1ccc(NC(=O)CN2C(=O)c3ccc([N+](=O)[O-])cc3C2=O)cc1`, for which the outcome in [1] was Active.
On to `O=C(O)c1ccccc1N1C(=O)c2ccc(Oc3ccc([N+](=O)[O-])cc3)cc2C1=O`, for which the inhibition in experiment [2] stood at 38%.
